Measured values taken from publication PMC12799549 (Drug Metabolism and Disposition, 2025).
Read-outs that look alike come from different tables or passages of the source. Marks after values point to notes of the source that are not given here.

Tests used:
HEK293 cells = test: MTT cell viability, HEK293; format: cell-based, human; conditions: for % resistant: plateau of biphasic curve fit, mean ± SEM; for concentration required to impact the remaining (resistant) cells: biphasic viability profile
Procedure, shortened: (§1)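 Cells seeded at 1.1 × 10^5/well in complete medium; 1 h later, medium with a range of test compound concentrations added for 48 h at 37 °C, 5% CO2. Vehicle is DMSO-only medium (100%), and compound medium without cells is background (0%). MTT 1 mg/mL in Dulbecco's PBS for 90 min; formazan dissolved in DMSO, A570. Biphasic curves fitted to a 2-site model: plateau gives % resistant, with a LogEC50 per phase. n = 5.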

E1E2KO cells = test: MTT cell viability, E1E2KO; format: cell-based, human; conditions: 48 h; for % resistant: E1E2KO, plateau of biphasic curve fit; for EC50: Homo sapiens
Procedure, shortened: as §1

ENT1KO cells = test: MTT cell viability, ENT1KO; format: cell-based, human; conditions: 48 h; for % resistant: ENT1KO, plateau of biphasic curve fit; for EC50: Homo sapiens
Procedure, shortened: as §1

ENT2KO cells = test: MTT cell viability, ENT2KO; format: cell-based, human; conditions: 48 h; for % resistant: plateau of biphasic curve fit
Procedure, shortened: as §1

ENT2 [1] = biological target: T1, ENT2 (Homo sapiens, UniProt Q14542); test: Inhibition of [3H]2-chloroadenosine uptake in ENT1KO cells; format: cell-based
T1 sequence (Q14542 1-456): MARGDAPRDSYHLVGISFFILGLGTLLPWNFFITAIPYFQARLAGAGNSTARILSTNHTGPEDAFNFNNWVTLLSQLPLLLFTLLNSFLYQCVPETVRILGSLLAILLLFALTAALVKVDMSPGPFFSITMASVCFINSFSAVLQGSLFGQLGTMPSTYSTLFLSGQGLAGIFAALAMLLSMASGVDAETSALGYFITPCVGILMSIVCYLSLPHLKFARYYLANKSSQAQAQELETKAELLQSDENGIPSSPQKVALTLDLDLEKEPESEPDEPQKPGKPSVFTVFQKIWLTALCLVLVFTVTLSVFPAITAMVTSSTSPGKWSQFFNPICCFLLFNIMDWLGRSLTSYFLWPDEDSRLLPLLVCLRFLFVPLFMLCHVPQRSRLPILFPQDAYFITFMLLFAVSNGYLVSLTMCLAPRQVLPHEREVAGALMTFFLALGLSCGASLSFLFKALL

ENT1 and ENT2 = format: cell-based, human; conditions: HEK293 cells; 10 μM substrate, 15 s uptake; printed as logIC50 (negative)
ENT1 [2] = biological target: T2, ENT1 (Homo sapiens, UniProt Q99808); test: Inhibition of [3H]2-chloroadenosine uptake in ENT2KO cells; format: cell-based; conditions: comparison of ENT2KO cells (ENT1) with ENT1KO cells (ENT2)
T2 sequence (Q99808 1-456): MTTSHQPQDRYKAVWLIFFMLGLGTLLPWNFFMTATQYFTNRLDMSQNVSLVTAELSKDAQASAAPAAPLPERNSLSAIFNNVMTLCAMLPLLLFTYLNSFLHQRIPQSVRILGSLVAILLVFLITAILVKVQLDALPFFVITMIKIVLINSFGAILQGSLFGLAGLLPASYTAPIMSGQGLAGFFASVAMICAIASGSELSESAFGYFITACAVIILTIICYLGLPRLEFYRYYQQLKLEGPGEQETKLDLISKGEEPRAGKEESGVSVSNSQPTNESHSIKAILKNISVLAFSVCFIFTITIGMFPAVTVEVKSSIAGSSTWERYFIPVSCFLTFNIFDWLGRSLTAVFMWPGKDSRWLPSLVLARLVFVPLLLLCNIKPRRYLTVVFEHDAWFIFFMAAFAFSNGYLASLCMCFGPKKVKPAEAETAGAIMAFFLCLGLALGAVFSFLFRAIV

ENT2 [3] = biological target: T1, ENT2; test: [3H]2-chloroadenosine transport kinetics, ENT2-mediated uptake; format: cell-based
Procedure, shortened: (§2)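 Trypsin/EDTA-detached cells were suspended in sodium-free N-methylglucamine buffer, pH 7.4, with 0.1% DMSO, 100 nM NBMPR or 5 mM adenosine, 15 min at room temperature. Uptake of varied [3H]2-chloroadenosine ran 10 s and was stopped by spinning through silicone:mineral oil; NaOH-digested pellets were scintillation-counted. Cell volume came from [3H]-water. ENT2 = NBMPR minus adenosine condition; ENT1 = mediated minus ENT2. Michaelis-Menten Km/Vmax; 5 experiments, duplicate.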

ENT1 [4] = biological target: T2, ENT1; test: [3H]2-chloroadenosine transport kinetics, ENT1-mediated uptake; format: cell-based; conditions: for Vmax of ENT1-mediated uptake: 10 s uptake
Procedure, shortened: as §2

[5] = read-out: LogEC50-1 (converted)
[6] = read-out: LogEC50-2 (converted)

Structure (SMILES) | % resistant (HEK293 cells; 48 h, n = 5) | % resistant (E1E2KO cells) | EC50 (E1E2KO cells; [5]) [µM] | % resistant (ENT1KO cells) | EC50 (ENT1KO cells; [5]) [µM] | % resistant (ENT2KO cells) | concentration required to impact the remaining (resistant) cells (HEK293 cells) [µM] | also measured
O=c1[nH]cc(F)c(=O)[nH]1 [5-fluorouracil] | Monophasic | 48 ± 10% | 7.76 | Monophasic | 8.51 | Monophasic | – | EC50 (E1E2KO cells; [6]): 1070 µM
Sc1ncnc2nc[nH]c12 [6-mercaptopurine] | – | 70 ± 4 ^b % | 26.3 | 66 ± 4 ^b % | 2.95 | 41 ± 3% | > 300 | –
Nc1nc2nc[nH]c2c(=S)[nH]1 [6-thioguanine] | – | Monophasic | 77.6 | 10 ± 3% | 1.7 | 25 ± 5% | > 300 | –
Nc1nc(Cl)nc2c1ncn2[C@H]1C[C@H](O)[C@@H](CO)O1 [Cladribine, cladribine] | Monophasic | Monophasic | 16.6 | Monophasic | 3.98 | Monophasic | – | LogEC50-1 (HEK293 cells; 48 h, high affinity phase, given as logEC50 (negative)): −5.11 ± 0.07; LogEC50-1 (ENT2KO cells; high affinity phase, given as logEC50 (negative)): −4.51 ± 0.07 ^b
Nc1nc(Cl)nc2c1ncn2[C@@H]1O[C@H](CO)[C@@H](O)[C@@H]1F [Clofarabine, clofarabine] | 21 ± 2% | Monophasic | 138 | 6 ± 2 ^b % | 0.174 | 70 ± 3 ^b % | > 300 | Ki (ENT2 [1]): 75 ± 49 µM; % resistant (HEK293 cells; 48 h, n = 5, listed as clofarabine): approximately 20%; sensitivity of ENT2KO cells to the drug (ENT2KO cells): almost completely resistant
Nc1ccn([C@@H]2O[C@H](CO)[C@@H](O)[C@@H]2O)c(=O)n1 [Cytarabine, cytarabine] | 51 ± 2% | Monophasic | – | 37 ± 3 ^b % | 2.34 | Monophasic | > 300 | EC50 (E1E2KO cells; [6]): 11200 µM; EC50 (ENT1KO cells; [6]): 4570 µM; sensitivity of ENT2KO cells to the drug (ENT2KO cells): almost completely resistant
OCCN(CCO)c1nc(N2CCCCC2)c2nc(N(CCO)CCO)nc(N3CCCCC3)c2n1 [DY, Dipyridamole] | – | – | – | – | – | – | – | IC50 (ENT2 [1]): 0.501 µM; logIC50, monophasic inhibition of [3H]2-chloroadenosine uptake (ENT1 and ENT2): −6.6 ±.01 M
COc1cc(C(=O)OCCCN2CCCN(CCCOC(=O)c3cc(OC)c(OC)c(OC)c3)CC2)cc(OC)c1OC [Dilazep, dilazep] | – | – | – | – | – | – | – | IC50 (ENT2 [1]): 6.31 µM
Nc1ccn([C@@H]2O[C@H](CO)[C@@H](O)C2(F)F)c(=O)n1 [Gemcitabine, gemcitabine] | 33 ± 4% | Monophasic | – | 14 ± 2 ^b % | 0.0427 | 76 ± 3 ^b % | > 300 | EC50 (E1E2KO cells; [6]): 1820 µM; EC50 (ENT1KO cells; [6]): 468 µM; sensitivity of ENT2KO cells to the drug (ENT2KO cells): almost completely resistant
Nc1nc2c(ncn2[C@@H]2O[C@H](CO)[C@@H](O)[C@H]2O)c(=O)[nH]1 [Guanosine, guanosine] | – | – | – | – | – | – | – | relative affinity for ENT1 versus ENT2 (ENT1 [2]): significantly higher affinity for ENT1 over ENT2
O=[N+]([O-])c1ccc(CSc2ncnc3c2ncn3[C@@H]2O[C@H](CO)[C@@H](O)[C@H]2O)cc1 [NBMPR, nitrobenzylmercaptopurine riboside (nitrobenzylthioinosine)] | – | – | – | – | – | – | – | concentration required to obtain any inhibition of [3H]2-chloroadenosine uptake (ENT2 [1]; ENT1KO cells): > 1 µM; logIC50, inhibition of [3H]2-chloroadenosine uptake (ENT2 [1]; ENT1KO cells, 10 μM substrate, 15 s uptake, printed as logIC50 (negative)): ~−5.5 ± 0.1 M
Nc1ncnc2c1ncn2[C@@H]1O[C@H](CO)[C@@H](O)[C@@H]1O [Vidarabine] | – | – | – | – | – | – | – | Ki (ENT2 [1]): 60 ± 24 µM
[3H]c1nc2c(N)nc(Cl)nc2n1[C@@H]1O[C@H](CO)[C@@H](O)[C@H]1O [[^3H]2-chloroadenosine, [8-^3H]2-Chloroadenosine] | – | – | – | – | – | – | – | ENT2-mediated uptake (ENT2 [3]; E1E2KO cells): no ENT1-mediated or ENT2-mediated uptake; ENT2-mediated uptake (ENT2 [3]; ENT2KO cells): no detectable ENT2-mediated uptake; ENT1-mediated uptake (ENT1 [4]; E1E2KO cells): no ENT1-mediated or ENT2-mediated uptake; Vmax of ENT1-mediated uptake (ENT1 [4]; ENT2KO cells): 4.8 ± 0.6 pmol/μL per second; Vmax of ENT1-mediated uptake (ENT1 [4]; HEK293 cells): 3.2 ± 0.3 pmol/μL per second
